# Ends that are not written are not given here.
# B1: myelin basic protein (protein, UniProt P04370 1-250, looked up)
# Myelin basic protein: MGNHSGKRELSAEKASKDGEIHRGEAGKKRSVGKLSQTASEDSDVFGEADAIQNNGTSAEDTAVTDSKHTADPKNNWQGAHPADPGNRPHLIRLFSRDAPGREDNTFKDRPSESDELQTIQEDPTAASGGLDVMASQKRPSQRSKYLATASTMDHARHGFLPRHRDTGILDSIGRFFSGDRGAPKRGSGKDSHTRTTHYGSLPQKSQHGRTQDENPVVHFFKNIVTPRTPPPSQGKGGRDSRSGSPMARR
# How the values were obtained:
# [1] = target: T1, I-A^u (Mus musculus, UniProt P06344+P14438); conditions: for Copy/cell: peptides eluted from I-A^u, T cell–depleted B10.PL splenocytes, MBP 95 μg/ml, 16 h, 37°C, based on copy number/cell of MBPAc1-18, determined by comparison to angiotensin control; for times more detected than MBP125–135 peptides: eluted from I-A^u, MBP-pulsed splenocytes
# T1 sequence (P14438 1-227): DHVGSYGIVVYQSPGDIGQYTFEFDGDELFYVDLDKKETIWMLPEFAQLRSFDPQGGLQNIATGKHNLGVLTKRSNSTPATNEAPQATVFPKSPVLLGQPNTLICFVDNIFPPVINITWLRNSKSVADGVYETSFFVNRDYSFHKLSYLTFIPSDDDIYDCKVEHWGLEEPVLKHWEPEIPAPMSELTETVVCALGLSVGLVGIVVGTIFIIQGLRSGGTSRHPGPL
# T1 sequence (P06344 28-263): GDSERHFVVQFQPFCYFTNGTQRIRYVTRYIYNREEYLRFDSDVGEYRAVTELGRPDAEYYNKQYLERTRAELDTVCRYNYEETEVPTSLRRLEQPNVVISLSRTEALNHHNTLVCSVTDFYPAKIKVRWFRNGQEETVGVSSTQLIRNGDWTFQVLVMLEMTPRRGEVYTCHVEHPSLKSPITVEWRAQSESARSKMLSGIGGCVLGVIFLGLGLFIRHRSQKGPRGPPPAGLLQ
# How it was run: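 Spleen cells depleted of T cells (2 × 10^6 cells/ml in RPMI) were incubated 16 h at 37°C with MBP (95 μg/ml). I-Au was captured with anti-I-Au antibody on Protein A beads. Peptides were eluted in 10% acetic acid through a 10 kD filter. About 6 × 10^6 cell equivalents were spiked with 2 fmol angiotensin I and run on C18 gradient LC into FT-ICR MS. Amounts were normalized to the angiotensin standard, and identity was confirmed by CAD MS/MS and coelution with synthetic peptide.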
# [2] = target: T1, I-A^u; conditions: cited from earlier work
# [3] = tested on: T cells from MBP-primed mice; conditions: synthetic peptides; cited from earlier work
# [4] = target: Detergent soluble I-A^u (mouse); assay: dissociation kinetics of fluorescein-labelled peptide
# [5] = target: T1, I-A^u; assay: Dissociation of fluorescein-labeled MBP peptides from soluble I-A^u; assay type: binding; conditions: for dissociation kinetics (in words): fluorescein-labeled peptide, soluble I-A^u, 1 h at 37°C, Fig. 2
# [6] = tested on: MBPAc1–11-specific TCR Tg T cells; assay type: cell-based, mouse; conditions: 50 uM peptide; fixed splenocytes; two TCR Tg lines
# How it was run: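 T cells from MBPAc1–11 TCR transgenic mice were purified with anti-Vα2.3 or anti-Vβ8.1/8.2 and sorted free of I-Au+ cells. They were plated at 2 × 10^5/well in complete RPMI with 50 uM peptide or 95 μg/ml MBP. APCs were 10^6 splenocytes per well, either irradiated live or fixed in 0.1% paraformaldehyde for 5 min at room temperature. Cultures ran 48 h, were pulsed with [3H]-thymidine and harvested 18 h later.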
# [7] = by competition for I-A^u binding; cited from earlier work
# [8] = tested on: MBP-specific T cells; conditions: B10.PL MBP-deficient shiverer (MBP^−/−) mice; cited from earlier work
# [9] = biphasic dissociation, 1 h incubation at 37°C, pH 5.3, HPSEC fluorescence
# [10] = incubation with I-A^u for 1 h at 37°C
molecule,measurement,setting,value
"120-137: MBP peptide from the MBP121–150 region eluted from I-A^u (IQEDPTAASGGLDVMASQ; UniProt P04370 120-137, looked up, fragment)",Copy/cell,[1],3.4 copy/cell
"123-136: MBP peptide from the MBP121–150 region eluted from I-A^u (DPTAASGGLDVMAS; UniProt P04370 123-136, looked up, fragment)",Copy/cell,[1],9.2 copy/cell
"124-137: MBP peptide from the MBP121–150 region eluted from I-A^u (PTAASGGLDVMASQ; UniProt P04370 124-137, looked up, fragment)",Copy/cell,[1],9.2 copy/cell
"Ac1-16: N-acetylated NH2-terminal MBP peptide eluted from I-A^u (Ac-MGNHSGKRELSAEKAS; UniProt P04370 1-16, looked up, fragment)",Copy/cell,[1],18.1 copy/cell
Ac1-19: N-acetylated NH2-terminal MBP peptide eluted from I-A^u,Copy/cell,[1],6.7 copy/cell
"Ac1-20: N-acetylated NH2-terminal MBP peptide eluted from I-A^u (Ac-MGNHSGKRELSAEKASKDGE; UniProt P04370 1-20, looked up, fragment)",Copy/cell,[1],24.4 copy/cell
"Ac1-22: N-acetylated NH2-terminal MBP peptide eluted from I-A^u (Ac-MGNHSGKRELSAEKASKDGEIH; UniProt P04370 1-22, looked up, fragment)",Copy/cell,[1],5.7 copy/cell
"MBP125–135: synthetic peptide; core epitope within MBP121–150 (TAASGGLDVMA; UniProt P04370 125-135, looked up, fragment)",affinity for I-A^u (in words),[2],high affinity for I-A^u
same,stimulation of T cells from MBP-primed mice,[3],stimulated T cells from MBP-primed mice
"MBP136–146: synthetic peptide; epitope within MBP121–150 (SQKRPSQRSKY; UniProt P04370 136-146, looked up, fragment)",affinity for I-A^u (in words),[2],high affinity for I-A^u
same,stimulation of T cells from MBP-primed mice,[3],stimulated T cells from MBP-primed mice
"MBPAc1–11 (synthetic, fluorescein-labelled) (peptide)",dissociation half-life (t1/2),[4],0.5 h
"MBPAc1–11: N-acetylated NH2-terminal MBP epitope, low affinity I-A^u register (Ac-MGNHSGKRELS; UniProt P04370 1-11, looked up, fragment)",dissociation kinetics (in words),[5],monophasic fast dissociation
same,T cell response on fixed APCs (in words),[6],responded well
same,binding to I-A^u (in words),[2],binds I-A^u poorly
MBPAc1–17: N-acetylated NH2-terminal MBP peptide eluted from I-A^u,times more detected than MBP125–135 peptides,[1],~20 times
"MBPAc1–18 (synthetic, fluorescein-labelled) (peptide)","dissociation half-life, fast phase (t1/2fast)",[4],3.7 h
same,"dissociation half-life, slow phase (t1/2slow)",[4],117 h
same,percent of bound peptide in long-lived complexes,[4],62%
same,percent of bound peptide in short-lived complexes,[4],38%
same,percent of bound peptide in the long phase,[4],77%
MBPAc1–18: N-acetylated NH2-terminal MBP peptide containing both the MBPAc1–11 and MBP5–16 registers,times more detected than MBP125–135 peptides,[1],~20 times
same,Copy/cell,[1],622.0 copy/cell
same,t1/2fast (rapid-dissociation phase),[5]; [9],3.7 h
same,t1/2slow (slow phase),[5]; [9],117 h
same,dissociation kinetics (in words),[5],biphasic kinetics
same,peptide bound in long-lived complexes (slow phase),[5]; [10],~62%
same,peptide bound in short-lived complexes (faster phase),[5]; [10],~38%
same,peptide bound in the long phase,"[5]; incubation with I-A^u for 16 h, unpublished data",77%
same,T cell response on fixed APCs (in words),[6],respond well
"MBPAc9–20: MBP peptide (rat) of earlier work (ref 17) (Ac-RHGSKYLATAST; UniProt P02688 10-21, looked up, fragment)",inhibition of EAE,[7],inhibited EAE induced by immunization with rat MBPAc1–11
rat MBPAc5–20: rat MBP peptide of earlier work (ref 17),inhibition of EAE,[7],inhibited EAE induced by immunization with rat MBPAc1–11
B1,T cell response after immunization,[8],strong T cell responses directed toward MBP121–150

# From PMC2193784 (The Journal of Experimental Medicine, 2003)
